High-throughput results as filed in PubChem.
A selection: hits, their analogues and other compounds. The true share with any hit is near 2.5%.
ABHD5 PLIN5 PPI – ABHD5-PLIN5 interaction inhibitors, primary screen, cell lysate, split luciferase complementation, luminescence. Perilipin-5 (Homo sapiens) + 1-acylglycerol-3-phosphate O-acyltransferase ABHD5 (Homo …. Split G. princeps luciferase complementation, 4 h. inhibition, % at 4 µM. 360,000 tested, 0.78% active;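 active = inhibition above the mean inhibition across every tested compound plus 3 SD, cut at about 22% in these data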;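 note: 0% = DMSO only wells and the 100% control is not disclosed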
NadD inh – inhibitors of S. aureus NadD, primary screen, biochemical, colorimetric, uHTS. Nicotinate-nucleotide adenylyltransferase NadD (Staphylococcus aureus N315). purified NadD enzyme, colorimetric absorbance read-out. inhibition, % at 20 µM. 360,000 tested, 0.78% active. AID 602399, 2012; in the data active = inhibition above about 26%
Beta2AR agonist – beta2AR agonists driving receptor internalization, primary screen, cell-based, FAP fluorogen, flow cytometry | Am2.2-beta2AR cells | response, % (concentration not given with the values) | 340,000 tested, 0.43% active;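 active = response above a set limit, near 3 SD of response in nonfluorescent compounds, cut at about 42% in these data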
Target sequence (P07550 whole entry, looked up): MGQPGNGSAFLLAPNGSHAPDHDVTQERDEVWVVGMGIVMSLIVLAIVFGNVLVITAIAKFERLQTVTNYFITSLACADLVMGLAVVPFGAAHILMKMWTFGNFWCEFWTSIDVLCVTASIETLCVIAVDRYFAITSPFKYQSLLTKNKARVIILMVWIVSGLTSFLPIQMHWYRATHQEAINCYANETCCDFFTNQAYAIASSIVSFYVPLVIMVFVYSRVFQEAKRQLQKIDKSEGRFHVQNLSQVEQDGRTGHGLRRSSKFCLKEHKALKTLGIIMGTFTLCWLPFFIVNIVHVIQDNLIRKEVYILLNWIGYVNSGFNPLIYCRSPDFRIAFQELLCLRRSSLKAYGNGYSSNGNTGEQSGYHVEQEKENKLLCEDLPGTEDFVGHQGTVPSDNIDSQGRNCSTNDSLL
SENP1 FRET inh – human SENP1 catalytic domain inhibitors, primary screen, biochemical, FRET, uHTS. Sentrin-specific protease 1 (Homo sapiens), Q9P0U3. recombinant SENP1 catalytic domain, CyPet-SUMO1-YPet FRET cleavage. inhibition, % at 10 µM. 360,000 tested, 0.21% active;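 active = inhibition at least 30% at 10 µM, raw YFP signal under a set limit, fluorescence ratio 0.5 to 1.5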;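 note: 0% = enzyme with DMSO and 100% = no enzyme wells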
Target sequence (Q9P0U3 419-644 limits assumed): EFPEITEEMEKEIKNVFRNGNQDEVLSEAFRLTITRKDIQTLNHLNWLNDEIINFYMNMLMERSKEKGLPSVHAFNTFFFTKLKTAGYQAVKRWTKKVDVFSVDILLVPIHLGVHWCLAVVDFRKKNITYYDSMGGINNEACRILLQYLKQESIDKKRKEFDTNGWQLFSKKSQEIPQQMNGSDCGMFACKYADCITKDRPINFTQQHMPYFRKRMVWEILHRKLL
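Assay system – human recombinant His6-tagged SENP1 catalytic domain enzyme · Input – SENP1 enzyme, 20 pM final · Buffer or medium – Tris pH 8 buffer plus EDTA, NaCl, BME, BSA, NP40, catalase · Schedule – 50 min reaction at room temperature · Technique – FRET read of cyan and yellow fluorescence · Control set – no-enzyme wells low, DMSO-plus-enzyme wells high control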
GRK2 inh – compounds blocking aptamer binding on GRK2 – biochemical, human GRK2, bead flow cytometry, HTS, primary screen. Beta-adrenergic receptor kinase 1 (Homo sapiens), P25098. FAM-aptamer displacement from GRK2. 330,000 tested, 0.59% active. AID 488847, 2010. inhibition of aptamer binding, % at 10 µM;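 active = inhibition of aptamer binding above 40%, roughly 3 SD of noise, on plates passing a quality check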;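 note: median bead fluorescence of bound FAM aptamer so fluorescent compounds give negative values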
Active calls of the source: *.

Cc1ccccc1C(=O)N=c1c(C#N)cc2c(=O)n3cccc(C)c3nc2n1Cc1ccco1 was read as GRK2 inh 1.
For CC(=O)Nc1ccc(NC(=O)C(C)OC(=O)[C@@H]2CCCN2C(=O)c2cccs2)cc1 (some centres undefined) the results were ABHD5 PLIN5 PPI -4, NadD inh -4, Beta2AR agonist -7, SENP1 FRET inh 0 and GRK2 inh 0.
Screening Cc1cc(C)c2c(c1)/C(=C/C(=O)c1ccc(Br)s1)C(=O)N2 returned ABHD5 PLIN5 PPI 5, NadD inh 2, Beta2AR agonist 65*, SENP1 FRET inh 0 and GRK2 inh 3.
Screening O=Cc1nccc2ccccc12 returned ABHD5 PLIN5 PPI -9, NadD inh 1, Beta2AR agonist 61* and SENP1 FRET inh -4.
`CC(C)c1ccc2[nH]c(O)c(N=NC(=O)c3cccc(S(=O)(=O)N4CCCCC4)c3)c2c1` gave ABHD5 PLIN5 PPI 5, NadD inh 31*, Beta2AR agonist 10, SENP1 FRET inh 5 and GRK2 inh 7.
`Cc1cccn2c(=O)c(/C=C(\C#N)C(=O)NC3CCS(=O)(=O)C3)c(Oc3ccccc3Cl)nc12` (centres undefined) gave ABHD5 PLIN5 PPI 13, NadD inh 4, Beta2AR agonist 6, SENP1 FRET inh -22 and GRK2 inh 5.
CC1(C)CC(=O)C(C(c2ccc(F)cc2)C2C(=O)CC(C)(C)CC2=O)C(=O)C1 was read as ABHD5 PLIN5 PPI 2, NadD inh 1, Beta2AR agonist 8, SENP1 FRET inh 1 and GRK2 inh 1.
`CCOC(=O)c1c(C)[nH]c(C)c1S(=O)(=O)N(C)CC(=O)Nc1cccc(C)c1` gave ABHD5 PLIN5 PPI 6, NadD inh -5, Beta2AR agonist 3, SENP1 FRET inh 1 and GRK2 inh 6.
Screening COc1ccc(Nc2cc(C)nc(NCc3ccccc3)n2)cc1 returned ABHD5 PLIN5 PPI 22*, NadD inh 1, Beta2AR agonist 19, SENP1 FRET inh 1 and GRK2 inh 0.
CC1(c2ccc(Cl)cc2)NC(=O)N(CC(=O)N2CCN(C(=O)c3cccs3)CC2)C1=O (centres undefined) was read as ABHD5 PLIN5 PPI -5, NadD inh 2 and SENP1 FRET inh 0.
For Cc1ccc(/C=C2/SC(=S)N(CCCC(=O)Nc3cc([N+](=O)[O-])ccc3O)C2=O)cc1 the results were ABHD5 PLIN5 PPI 2, NadD inh 51*, Beta2AR agonist 8, SENP1 FRET inh 3 and GRK2 inh 0.
Screening O=C1/C(=C\c2ccc(O)cc2)SC(=S)N1c1cccnc1 returned ABHD5 PLIN5 PPI -3, NadD inh 31*, Beta2AR agonist -1, SENP1 FRET inh 81* and GRK2 inh 0.
Screening O=C(CCCN1C(=O)/C(=C/c2cccs2)SC1=S)NNC(=O)c1ccccc1O returned ABHD5 PLIN5 PPI 0, NadD inh 28*, Beta2AR agonist -7, SENP1 FRET inh 3 and GRK2 inh 0.
CCCCn1c(N)c(N(CC(C)C)C(=O)CCC2CCCCC2)c(=O)[nH]c1=O was read as ABHD5 PLIN5 PPI -1, NadD inh 3, Beta2AR agonist 8, SENP1 FRET inh -5 and GRK2 inh 0.
Screening O=C1CC(NS(=O)(=O)c2ccccc2)CN1c1ccc2c(c1)OCCO2 (centres undefined) returned ABHD5 PLIN5 PPI 0, NadD inh -7, Beta2AR agonist -3, SENP1 FRET inh 1 and GRK2 inh 0.
`COc1ccc(CCNc2nc(-c3sc(N)nc3C)cs2)cc1OC` gave ABHD5 PLIN5 PPI -24, NadD inh 30*, Beta2AR agonist 12, SENP1 FRET inh -17 and GRK2 inh 2.
For Cc1cccc(NC(=O)c2ccc(Cl)nc2)n1 the results were ABHD5 PLIN5 PPI -3, NadD inh 3, Beta2AR agonist -1, SENP1 FRET inh 0 and GRK2 inh 0.
`N#Cc1ccc2sn(-c3ccccc3)c(=O)c2c1` gave ABHD5 PLIN5 PPI 34*, NadD inh 10 and SENP1 FRET inh -14.
CCCS(=O)(=O)Nc1ccc(Nc2c3ccccc3nc3ccccc23)c(OC)c1 was read as ABHD5 PLIN5 PPI 1, NadD inh 0, Beta2AR agonist 2 and SENP1 FRET inh -85.
Screening N=C1/C(=C\c2ccc(-c3ccc(C(=O)O)cc3)o2)C(=O)N=C2SC=C(c3ccccc3)N12 returned ABHD5 PLIN5 PPI -1, NadD inh 67*, Beta2AR agonist 6 and SENP1 FRET inh -31.
Screening O=c1[nH]c(CSc2nc3ccccc3s2)nc2ccccc12 returned ABHD5 PLIN5 PPI 4, NadD inh -5, Beta2AR agonist 0, SENP1 FRET inh -17 and GRK2 inh 3.
`Cc1ccc(C(=O)Nc2ccc(S(=O)(=O)Nc3cnc4ccccc4n3)cc2)cc1` gave ABHD5 PLIN5 PPI -10, NadD inh 2, Beta2AR agonist 9, SENP1 FRET inh -5 and GRK2 inh 2.
Screening NC(=O)CC(NC(=O)c1ccc(Br)cc1)c1ccc(N2CCN(c3ccccc3)CC2)c([N+](=O)[O-])c1 (centres undefined) returned ABHD5 PLIN5 PPI -8, NadD inh 4, Beta2AR agonist -13, SENP1 FRET inh 3 and GRK2 inh 0.
`COc1ccc(-c2cc(C(F)(F)F)n3ncc(C(=O)NCc4ccco4)c3n2)cc1` gave ABHD5 PLIN5 PPI 23*, NadD inh 10, Beta2AR agonist 6, SENP1 FRET inh -16 and GRK2 inh 2.
For CC(=O)CC(=O)NC1CCc2ccccc21 (centres undefined) the results were ABHD5 PLIN5 PPI 0, NadD inh 0, Beta2AR agonist -11 and SENP1 FRET inh 2.
COc1ccc(NC(=O)COC(=O)c2cc3c(s2)CCC3)cc1 was read as ABHD5 PLIN5 PPI -6, NadD inh -2, Beta2AR agonist -2, SENP1 FRET inh -11 and GRK2 inh 43*.
CC(C)(C)C1CCc2c(C(=O)N/N=C/c3cccs3)csc2C1 (centres undefined) was read as ABHD5 PLIN5 PPI -12, NadD inh 16, Beta2AR agonist 94*, SENP1 FRET inh 1 and GRK2 inh 0.
Screening Cc1nn(C(C)C(=O)NCc2ccco2)c(=O)c2nn(-c3ccccc3)c(C)c12 (centres undefined) returned ABHD5 PLIN5 PPI -7, NadD inh 9, Beta2AR agonist -7, SENP1 FRET inh -1 and GRK2 inh 5.
